# According to article PMC7679043 (Molecular imaging and biology, 2020):
# Entries after “also recorded” stand apart in the source; their conditions may differ. Like-named read-outs stand apart in the source and are kept apart here.
# Tests used:
# S1PR1 [1] = details: read-out: IC50, nM S1PR1; binding affinity reported previously; cited from earlier work
# S1PR2-5 = details: read-out: IC50, nM S1PR2-5; binding affinity reported previously; cited from earlier work
# S1PR1 [2] = target: S1PR1 (Rattus norvegicus, UniProt P48303); assay type: in vivo; details: for Average uptake: 10–60 min post injection; for 2TCM VT: image-derived input function
# Chain of S1PR1 (Rattus norvegicus, UniProt P48303) (P48303 whole entry): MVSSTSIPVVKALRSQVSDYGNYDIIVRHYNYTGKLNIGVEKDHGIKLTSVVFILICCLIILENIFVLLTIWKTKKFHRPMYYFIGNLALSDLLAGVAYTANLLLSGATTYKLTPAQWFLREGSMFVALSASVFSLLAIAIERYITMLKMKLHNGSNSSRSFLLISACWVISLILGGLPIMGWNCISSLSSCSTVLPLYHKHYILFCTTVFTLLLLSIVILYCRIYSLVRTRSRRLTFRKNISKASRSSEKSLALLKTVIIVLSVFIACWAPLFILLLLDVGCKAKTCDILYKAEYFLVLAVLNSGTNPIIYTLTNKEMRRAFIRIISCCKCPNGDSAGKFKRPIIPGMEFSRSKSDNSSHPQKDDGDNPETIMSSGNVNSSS
# How it was run: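 EAE and sham rats (n=3–4 per group per tracer) were held under 1.5–2% isoflurane/oxygen, centered on T13. After CT, each received a 15–22 MBq i.v. bolus, followed by 60-min dynamic list-mode PET. Lumbar spinal cord and bilateral carotid ROIs on co-registered PET/CT gave %ID/g TACs. Mean 10–60 min uptake and 2TCM VT (carotid image-derived input) were compared by two-tailed t-test (P<0.05).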
# [3] = HPLC radiometabolite analysis of rat plasma and brain; assay type: in vivo; details: for level of the lipophilic radiometabolite / level of the polar radiometabolite / percentage of the parent compound: rat plasma
# How it was run: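 Adult male Sprague Dawley rats were given ~37 MBq tracer i.v. At set times post-injection they were killed by terminal exsanguination under surgical-plane anesthesia. Heparinized left-ventricle blood was spun to plasma, solvent-deproteinated and re-centrifuged. Whole brain was homogenized in cold PBS, then solvent-extracted, deproteinated and centrifuged. Supernatants ran on C18 HPLC with acetonitrile/0.1 M ammonium formate pH 4.5 (70/30) at 0.76 mL/min. Radioactive peaks were expressed as percentages.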
# [4] = rat brain homogenate, 5 min p.i.
# [5] = rat brain homogenate, 15 min p.i.
# [6] = rat brain homogenate, 40 min p.i.
# [7] = rat brain homogenate, 60 min p.i.
smiles,measurement,setting,value
OCCOCc1ccc(-c2noc(-c3ccc(OCCF)c(C(F)(F)F)c3)n2)cc1 [TZ4877],IC50,S1PR1 [1],14.01 ± 0.04 nM
same,IC50,S1PR2-5,> 1000 nM
OCCOCc1ccc(-c2noc(-c3ccc(OCC[18F])c(C(F)(F)F)c3)n2)cc1 [TZ4877],Average uptake,S1PR1 [2]; EAE rat lumbar spinal cord,1.42 ± 0.14 %ID/g
same,2TCM VT,S1PR1 [2]; EAE rat lumbar spinal cord,2.18 ± 0.20 mL/cc
same,"2TCM VT Increase, %",S1PR1 [2]; EAE vs sham,21.11%
same,"Average uptake Increase, %","S1PR1 [2]; EAE vs sham rat lumbar spinal cord, listed as 18F-TZ4877",29.09%
same,bone uptake/defluorination,"S1PR1 [2]; PET images without CT co-registration, rat",no obvious bone uptake/defluorination
same,initial tracer uptake at 20 min,"S1PR1 [2]; rat spinal cord, 20 min",~ 1.5 %ID/g
same,tracer uptake / retention at 60 min,"S1PR1 [2]; rat spinal cord, 60 min",> 1.0 %ID/g
same,Average uptake,"S1PR1 [2]; sham rat lumbar spinal cord, listed as 18F-TZ4877",1.10 ± 0.06 %ID/g
same,2TCM VT,S1PR1 [2]; sham rat lumbar spinal cord,1.80 ± 0.20 mL/cc
same,hydrophilic radiometabolite,[3]; [4],6%
same,parent tracer percentage,[3]; [4],78%
same,hydrophilic radiometabolite,[3]; [5],2%
same,parent tracer percentage,[3]; [5],89%
same,hydrophilic radiometabolite,[3]; [6],10%
same,parent tracer percentage,[3]; [6],65%
same,hydrophilic radiometabolite,[3]; [7],14%
same,parent tracer percentage,[3]; [7],68%
same,lipophilic radiometabolite in brain,"[3]; rat brain homogenate, listed as 18F-TZ4877",No lipophilic radioactive peak was detected; also recorded: not detected
same,level of the lipophilic radiometabolite,[3]; 5 min p.i.,14%
same,level of the polar radiometabolite,[3]; 5 min p.i.,7%
same,percentage of the parent compound,[3]; 5 min p.i.,75%
same,level of the lipophilic radiometabolite,[3]; 15 min p.i.,21%
same,level of the polar radiometabolite,[3]; 15 min p.i.,6%
same,percentage of the parent compound,[3]; 15 min p.i.,68%
same,level of the lipophilic radiometabolite,[3]; 40 min p.i.,26%
same,level of the polar radiometabolite,[3]; 40 min p.i.,5%
same,percentage of the parent compound,[3]; 40 min p.i.,66%
same,level of the lipophilic radiometabolite,[3]; 60 min p.i.,41%
same,level of the polar radiometabolite,[3]; 60 min p.i.,5%
same,percentage of the parent compound,[3]; 60 min p.i.,51%
